In ChEMBL document CHEMBL4229515, “A novel synthesis of 2-arylbenzimidazoles in molecular sieves-MeOH system and their antitubercular activity” (Bioorg Med Chem, 2018):
Values after ≈ are worked out from the molar mass of the structure shown.

How the values were obtained:
[1] = Lipophilicity, log P of the compound; format: physicochemical; conditions: octanol/water
[2] = tested on: Mycobacterium tuberculosis; assay: Antimycobacterial activity against Mycobacterium tuberculosis H37Rv by BACTEC 460 radiometric method; format: functional
How it was run: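 Radiometric BACTEC assay against the H37Rv strain, run per a previously reported method. Positive controls were rifampicin, streptomycin and isoniazid. The MIC was read in µM.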

[3] = target: DNA gyrase subunit A/DNA gyrase subunit B (Mycobacterium tuberculosis (strain ATCC 25618 / H37Rv), UniProt P9WG45+P9WG47); assay: Inhibition of Mycobacterium tuberculosis DNA gyrase supercoiling activity using relaxed pBR322 as substrate after 30 mins by agarose gel electrophoresis; format: protein-complex assay
Sequence of DNA gyrase subunit A/DNA gyrase subunit B (P9WG45 whole entry): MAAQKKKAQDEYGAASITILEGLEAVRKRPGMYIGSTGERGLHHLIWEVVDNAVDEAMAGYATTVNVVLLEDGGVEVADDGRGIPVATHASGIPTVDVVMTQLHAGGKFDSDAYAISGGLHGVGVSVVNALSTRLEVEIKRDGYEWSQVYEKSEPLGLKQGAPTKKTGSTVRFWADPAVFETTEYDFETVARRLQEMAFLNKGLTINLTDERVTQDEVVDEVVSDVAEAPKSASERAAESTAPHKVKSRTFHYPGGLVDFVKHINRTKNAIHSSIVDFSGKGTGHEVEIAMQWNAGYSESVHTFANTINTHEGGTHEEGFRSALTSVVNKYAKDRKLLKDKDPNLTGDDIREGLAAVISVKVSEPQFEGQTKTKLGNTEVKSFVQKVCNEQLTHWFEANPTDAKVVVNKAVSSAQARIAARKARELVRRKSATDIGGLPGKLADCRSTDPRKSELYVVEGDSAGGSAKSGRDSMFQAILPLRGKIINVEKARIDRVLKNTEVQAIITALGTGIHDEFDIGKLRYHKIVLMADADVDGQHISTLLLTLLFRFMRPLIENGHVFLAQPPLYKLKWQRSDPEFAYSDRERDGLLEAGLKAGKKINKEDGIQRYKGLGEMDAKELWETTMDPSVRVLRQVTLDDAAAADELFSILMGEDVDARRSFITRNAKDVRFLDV
Sequence of DNA gyrase subunit A/DNA gyrase subunit B (P9WG47 whole entry): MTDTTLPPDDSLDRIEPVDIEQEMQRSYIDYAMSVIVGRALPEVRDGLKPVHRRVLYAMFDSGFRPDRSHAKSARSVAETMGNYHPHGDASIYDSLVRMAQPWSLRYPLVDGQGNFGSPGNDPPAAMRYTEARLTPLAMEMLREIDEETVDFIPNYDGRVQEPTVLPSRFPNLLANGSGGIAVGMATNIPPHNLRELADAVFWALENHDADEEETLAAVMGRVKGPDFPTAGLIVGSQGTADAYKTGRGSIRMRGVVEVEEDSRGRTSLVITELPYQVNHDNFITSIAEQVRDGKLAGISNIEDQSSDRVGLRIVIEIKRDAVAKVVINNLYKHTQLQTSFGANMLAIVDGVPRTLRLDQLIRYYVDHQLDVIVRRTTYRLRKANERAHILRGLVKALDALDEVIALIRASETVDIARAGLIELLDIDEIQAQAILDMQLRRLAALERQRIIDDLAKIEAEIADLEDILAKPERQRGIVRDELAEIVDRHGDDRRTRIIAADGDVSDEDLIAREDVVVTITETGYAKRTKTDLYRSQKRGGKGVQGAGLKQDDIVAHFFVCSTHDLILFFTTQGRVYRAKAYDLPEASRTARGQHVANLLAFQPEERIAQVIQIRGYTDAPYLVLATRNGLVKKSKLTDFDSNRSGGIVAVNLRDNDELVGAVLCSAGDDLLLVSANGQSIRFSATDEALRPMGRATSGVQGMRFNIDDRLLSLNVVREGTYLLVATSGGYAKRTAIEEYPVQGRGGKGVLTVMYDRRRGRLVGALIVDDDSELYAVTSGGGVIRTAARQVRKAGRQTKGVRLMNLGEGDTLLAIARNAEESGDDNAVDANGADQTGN

Row | SMILES | logP ([1]; read-out: logP) | MIC [2] [µM] | IC50 [3] [µM] | logP [1]
1 | Fc1ccc(Cn2c(-c3ccc(F)cc3)nc3ccccc32)cc1 | 5.51 | 312 (≈ 99.9 µg/mL) |  | 
2 | COc1ccc2c(c1)nc(-c1ccc(F)cc1)n2Cc1ccc(F)cc1 | 5.02 | 285 (≈ 99.9 µg/mL) |  | 
3 | COc1ccccc1-c1nc2ccccc2[nH]1 | 2.74 | 406 (≈ 91.1 µg/mL) |  | 
4 | c1ccc2c(c1)nc(-c1ccc3c(c1)OCO3)n2Cc1ccc2c(c1)OCO2 | 2.64 | 67 (≈ 24.9 µg/mL) | 85.7 | 
5 | COc1ccc2[nH]c(-c3ccc(F)cc3)nc2c1 | 2.9 | 103 (≈ 25 µg/mL) | 380 | 
6 | COc1ccc2c(c1)nc(-c1ccc3c(c1)OCO3)n2Cc1ccc2c(c1)OCO2 | 4.26 | 24 (≈ 9.66 µg/mL) | 294 | 
7 | [H]/N=C(/N)N[C@H]1[C@H](O)[C@@H](O)[C@H](O[C@@H]2O[C@@H](C)[C@](O)(C=O)[C@H]2O[C@@H]2O[C@@H](CO)[C@H](O)[C@@H](O)[C@@H]2NC)[C@@H](N/C(N)=N\[H])[C@@H]1O [STREPTOMYCIN] | 8.01 | 4 (≈ 2.33 µg/mL) |  | 
8 | Oc1ccc(-c2nc3ccccc3[nH]2)cc1 | 2.47 | 424 (≈ 89.1 µg/mL) |  | 
9 | CO[C@H]1/C=C/O[C@@]2(C)Oc3c(C)c(O)c4c(O)c(c(/C=N/N5CCN(C)CC5)c(O)c4c3C2=O)NC(=O)/C(C)=C\C=C\[C@H](C)[C@H](O)[C@@H](C)[C@@H](O)[C@@H](C)[C@H](OC(C)=O)[C@@H]1C [RIFAMPIN] |  | 3 (≈ 2.47 µg/mL) |  | 3.72
10 | NNC(=O)c1ccncc1 [ISONIAZID] |  | 1 (≈ 0.137 µg/mL) |  | 0.64
